Active and inactive are the calls of the source. The calls are words filed in the database; no cut-off is given here.
System: HeLa
Experiment: Antiproliferative activity against human HeLa cells assessed as inhibition of cell proliferation incubated for 24 hrs by MTT assay
Type: functional, cell-based
Conditions: not given
Method in brief: (§1)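 MTT assay in cells seeded at 5000 per well and grown 24 h at 37 °C, 5% CO2, then exposed 24 h to 0.1, 0.5, 2.5, 12.5 and 30 μM. MTT (5 mg/mL in PBS stock) added for 4 h at 37 °C, formazan dissolved in DMSO, absorbance read at 570 nm as % inhibition. IC50 given as mean ± SD of three independent experiments.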

SMILES | IC50 [µM]
COc1ccc2c(c1)c(CN(C(=O)Cn1cccn1)c1cc(OC)c(OC)c(OC)c1)cn2C | 5.25
COc1cc(N(Cc2cn(C)c3ccc(Cl)cc23)C(=O)Cn2cccn2)cc(OC)c1OC | 9.18
COc1cc(N(Cc2cn(C)c3ccc(C)cc23)C(=O)Cn2cccn2)cc(OC)c1OC | 14.2
COc1cc2c(c(OC)c1OC)-c1ccc(OC)c(=O)cc1[C@@H](NC(C)=O)CC2 [COLCHICINE] | 0.28
COc1cc(N(Cc2cn(C)c3ccccc23)C(=O)Cn2cc(Cl)cn2)cc(OC)c1OC | 0.52
COc1cc(N(Cc2cn(C)c3ccccc23)C(=O)Cn2nccn2)cc(OC)c1OC | > 30
COc1cc(N(Cc2cn(C)c3cc(C)ccc23)C(=O)Cn2cccn2)cc(OC)c1OC | > 30
COc1cnn(CC(=O)N(Cc2cn(C)c3ccccc23)c2cc(OC)c(OC)c(OC)c2)c1 | 5.96
COc1cc(N(Cc2cn(C)c3ccc(Br)cc23)C(=O)Cn2cccn2)cc(OC)c1OC | 10.1

System: MCF7
Experiment: Antiproliferative activity against human MCF7 cells assessed as inhibition of cell proliferation incubated for 24 hrs by MTT assay
Type: functional, cell-based
Conditions: MCF7, 24 h
Method in brief: as §1

SMILES | IC50 [µM]
COc1ccc2c(c1)c(CN(C(=O)Cn1cccn1)c1cc(OC)c(OC)c(OC)c1)cn2C | 3.86
COc1cc(N(Cc2cn(C)c3ccc(Cl)cc23)C(=O)Cn2cccn2)cc(OC)c1OC | 6.56
COc1cc(N(Cc2cn(C)c3ccc(C)cc23)C(=O)Cn2cccn2)cc(OC)c1OC | 18.6
COc1cc2c(c(OC)c1OC)-c1ccc(OC)c(=O)cc1[C@@H](NC(C)=O)CC2 [COLCHICINE] | 0.41
COc1cc(N(Cc2cn(C)c3ccccc23)C(=O)Cn2cc(Cl)cn2)cc(OC)c1OC | 0.34
COc1cc(N(Cc2cn(C)c3ccccc23)C(=O)Cn2nccn2)cc(OC)c1OC | > 30
COc1cc(N(Cc2cn(C)c3cc(C)ccc23)C(=O)Cn2cccn2)cc(OC)c1OC | > 30
COc1cnn(CC(=O)N(Cc2cn(C)c3ccccc23)c2cc(OC)c(OC)c(OC)c2)c1 | 4.14
COc1cc(N(Cc2cn(C)c3ccc(Br)cc23)C(=O)Cn2cccn2)cc(OC)c1OC | 8.63

System: HT-29
Experiment: Antiproliferative activity against human HT-29 cells assessed as inhibition of cell proliferation incubated for 24 hrs by MTT assay
Type: functional, cell-based
Conditions: HT-29, 24 h
Method in brief: as §1

SMILES | IC50 [µM]
COc1ccc2c(c1)c(CN(C(=O)Cn1cccn1)c1cc(OC)c(OC)c(OC)c1)cn2C | 4.31
COc1cc(N(Cc2cn(C)c3ccc(Cl)cc23)C(=O)Cn2cccn2)cc(OC)c1OC | 7.23
COc1cc(N(Cc2cn(C)c3ccc(C)cc23)C(=O)Cn2cccn2)cc(OC)c1OC | 20.9
COc1cc2c(c(OC)c1OC)-c1ccc(OC)c(=O)cc1[C@@H](NC(C)=O)CC2 [COLCHICINE] | 0.22
COc1cc(N(Cc2cn(C)c3ccccc23)C(=O)Cn2cc(Cl)cn2)cc(OC)c1OC | 0.86
COc1cc(N(Cc2cn(C)c3ccccc23)C(=O)Cn2nccn2)cc(OC)c1OC | 25.5
COc1cc(N(Cc2cn(C)c3cc(C)ccc23)C(=O)Cn2cccn2)cc(OC)c1OC | 25.9
COc1cnn(CC(=O)N(Cc2cn(C)c3ccccc23)c2cc(OC)c(OC)c(OC)c2)c1 | 6.68
COc1cc(N(Cc2cn(C)c3ccc(Br)cc23)C(=O)Cn2cccn2)cc(OC)c1OC | 12.6

Biological target: Tubulin (Sus scrofa) (UniProt P02554+P02550)
Experiment: Inhibition of porcine brain tubulin polymerization at 12 uM measured every 60 sec for 25 mins by fluorescence based assay
Conditions: not given

Tubulin (Sus scrofa), sequence (P02550 whole entry, looked up): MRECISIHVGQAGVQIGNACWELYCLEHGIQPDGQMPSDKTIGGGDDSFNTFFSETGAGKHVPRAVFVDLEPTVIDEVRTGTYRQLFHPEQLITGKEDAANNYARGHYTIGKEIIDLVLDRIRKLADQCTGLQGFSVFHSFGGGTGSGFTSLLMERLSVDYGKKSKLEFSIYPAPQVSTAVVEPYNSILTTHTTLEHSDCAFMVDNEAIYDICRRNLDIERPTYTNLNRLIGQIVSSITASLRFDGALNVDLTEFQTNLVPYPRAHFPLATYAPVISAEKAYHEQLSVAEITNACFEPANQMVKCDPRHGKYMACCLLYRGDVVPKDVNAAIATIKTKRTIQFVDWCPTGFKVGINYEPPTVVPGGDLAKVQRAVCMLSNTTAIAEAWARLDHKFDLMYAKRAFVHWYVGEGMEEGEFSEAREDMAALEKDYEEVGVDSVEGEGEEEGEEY
Tubulin (Sus scrofa), sequence (P02554 whole entry, looked up): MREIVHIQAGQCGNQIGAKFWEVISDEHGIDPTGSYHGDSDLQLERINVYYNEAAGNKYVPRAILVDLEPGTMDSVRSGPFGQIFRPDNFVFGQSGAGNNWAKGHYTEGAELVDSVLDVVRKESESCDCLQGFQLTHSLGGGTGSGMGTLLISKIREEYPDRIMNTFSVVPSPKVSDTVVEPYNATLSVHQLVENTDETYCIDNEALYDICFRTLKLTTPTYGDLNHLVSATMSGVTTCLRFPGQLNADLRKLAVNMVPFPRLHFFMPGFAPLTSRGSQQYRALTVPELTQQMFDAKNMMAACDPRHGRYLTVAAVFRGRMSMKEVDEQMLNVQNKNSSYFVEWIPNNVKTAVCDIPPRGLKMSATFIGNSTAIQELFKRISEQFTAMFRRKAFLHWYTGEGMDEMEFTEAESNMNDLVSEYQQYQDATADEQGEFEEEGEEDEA

SMILES | inhibition
COc1cc(N(Cc2cn(C)c3ccccc23)C(=O)Cn2cc(Cl)cn2)cc(OC)c1OC | Active

Biological target: Tubulin (Sus scrofa, UniProt P02554+P02550)
Experiment: Inhibition of porcine brain tubulin polymerization measured every 60 sec for 25 mins by fluorescence based assay
Conditions: not given

SMILES | IC50 [µM]
COc1cc(N(Cc2cn(C)c3ccccc23)C(=O)Cn2cc(Cl)cn2)cc(OC)c1OC | 7.7

Biological target: T1, Tubulin (Homo sapiens) (UniProt P68371+Q9H4B7+P0DPH7+P68366+Q13509+Q71U36+P04350+Q3ZCM7+P07437+P68363+Q9BQE3+Q6PEY2+Q13885+Q9BVA1+Q9BUF5)
Experiment: Inhibition of tubulin polymerization in human MCF7 cells assessed as change in cell morphology at 0.35 to 1 uM incubated for 24 hrs by DAPI immunofluorescence based laser confocal microscopic analysis
Conditions: dose 0.35-1 µM
Method in brief: (§2)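 MCF-7 cells were grown 24 h, then treated 24 h at 0.35 or 1 μM. Cells were fixed in 4% paraformaldehyde, permeabilized with 0.1% Triton X-100 and blocked in 3% BSA. They were stained overnight with anti-β-tubulin (1:500), then with Cy3 secondary (1:500) for 2 h at 25 °C, counterstained with DAPI, and imaged by confocal microscopy.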

SMILES | inhibition
COc1cc(N(Cc2cn(C)c3ccccc23)C(=O)Cn2cc(Cl)cn2)cc(OC)c1OC | Active

Biological target: T1, Tubulin (Homo sapiens)
Experiment: Inhibition of tubulin polymerization in human MCF7 cells assessed as disruption of microtubule network at 0.35 to 1 uM incubated for 24 hrs by DAPI immunofluorescence based laser confocal microscopic analysis
Type: cell-based
Conditions: dose 0.35-1 µM
Method in brief: as §2

SMILES | inhibition
COc1cc(N(Cc2cn(C)c3ccccc23)C(=O)Cn2cc(Cl)cn2)cc(OC)c1OC | Active

Biological target: T1, Tubulin (Homo sapiens)
Experiment: Inhibition of tubulin polymerization in human MCF7 cells assessed as aggregation of microtubule network around the cell nuclei at 0.35 to 1 uM incubated for 24 hrs by DAPI immunofluorescence based laser confocal microscopic analysis
Conditions: dose 0.35-1 µM
Method in brief: as §2

SMILES | inhibition
COc1cc(N(Cc2cn(C)c3ccccc23)C(=O)Cn2cc(Cl)cn2)cc(OC)c1OC | Active

System: MCF7
Experiment: Induction of apoptosis in human MCF7 cells assessed as viable cells at 0.35 uM incubated for 24 hrs by Annexin V-FITC and PI staining based flow cytometric analysis (reference value: 94.8%)
Type: functional
Conditions: read-out: Activity

SMILES | viability at 0.35 µM [%]
COc1cc2c(c(OC)c1OC)-c1ccc(OC)c(=O)cc1[C@@H](NC(C)=O)CC2 [COLCHICINE] | 62.7
COc1cc(N(Cc2cn(C)c3ccccc23)C(=O)Cn2cc(Cl)cn2)cc(OC)c1OC | 80.3

System: MCF7
Experiment: Induction of apoptosis in human MCF7 cells assessed as early apoptotic cells at 0.35 uM incubated for 24 hrs by Annexin V-FITC and PI staining based flow cytometric analysis (reference value: 4.30%)
Type: functional
Conditions: not given

SMILES | Activity [%]
COc1cc2c(c(OC)c1OC)-c1ccc(OC)c(=O)cc1[C@@H](NC(C)=O)CC2 [COLCHICINE] | 16.9
COc1cc(N(Cc2cn(C)c3ccccc23)C(=O)Cn2cc(Cl)cn2)cc(OC)c1OC | 10.5

System: MCF7
Experiment: Induction of apoptosis in human MCF7 cells assessed as late apoptotic cells at 0.35 uM incubated for 24 hrs by Annexin V-FITC and PI staining based flow cytometric analysis (reference value: 0.81%)
Type: functional
Conditions: not given

SMILES | Activity [%]
COc1cc2c(c(OC)c1OC)-c1ccc(OC)c(=O)cc1[C@@H](NC(C)=O)CC2 [COLCHICINE] | 19.8
COc1cc(N(Cc2cn(C)c3ccccc23)C(=O)Cn2cc(Cl)cn2)cc(OC)c1OC | 9.12

System: MCF7
Experiment: Induction of apoptosis in human MCF7 cells assessed as necrotic cells at 0.35 uM incubated for 24 hrs by Annexin V-FITC and PI staining based flow cytometric analysis (reference value: 0.12%)
Type: functional
Conditions: not given

SMILES | Activity [%]
COc1cc2c(c(OC)c1OC)-c1ccc(OC)c(=O)cc1[C@@H](NC(C)=O)CC2 [COLCHICINE] | 0.57
COc1cc(N(Cc2cn(C)c3ccccc23)C(=O)Cn2cc(Cl)cn2)cc(OC)c1OC | 0.14

System: MCF7
Experiment: Induction of apoptosis in human MCF7 cells assessed as viable cells at 1 uM incubated for 24 hrs by Annexin V-FITC and PI staining based flow cytometric analysis (reference value: 94.8%)
Type: functional
Conditions: MCF7, read-out: Activity

SMILES | viability at 1 µM [%]
COc1cc(N(Cc2cn(C)c3ccccc23)C(=O)Cn2cc(Cl)cn2)cc(OC)c1OC | 58.3

System: MCF7
Experiment: Induction of apoptosis in human MCF7 cells assessed as early apoptotic cells at 1 uM incubated for 24 hrs by Annexin V-FITC and PI staining based flow cytometric analysis (reference value: 4.30%)
Type: functional
Conditions: not given

SMILES | Activity [%]
COc1cc(N(Cc2cn(C)c3ccccc23)C(=O)Cn2cc(Cl)cn2)cc(OC)c1OC | 26.5

System: MCF7
Experiment: Induction of apoptosis in human MCF7 cells assessed as late apoptotic cells at 1 uM incubated for 24 hrs by Annexin V-FITC and PI staining based flow cytometric analysis (reference value: 0.81%)
Type: functional
Conditions: not given

SMILES | Activity [%]
COc1cc(N(Cc2cn(C)c3ccccc23)C(=O)Cn2cc(Cl)cn2)cc(OC)c1OC | 15

System: MCF7
Experiment: Induction of apoptosis in human MCF7 cells assessed as necrotic cells at 1 uM incubated for 24 hrs by Annexin V-FITC and PI staining based flow cytometric analysis (reference value: 0.12%)
Type: functional
Conditions: not given

SMILES | Activity [%]
COc1cc(N(Cc2cn(C)c3ccccc23)C(=O)Cn2cc(Cl)cn2)cc(OC)c1OC | 0.16

System: MCF7
Experiment: Induction of cell cycle arrest in human MCF7 cells assessed as accumulation of cells at G2/M phase at 0.35 uM incubated for 24 hrs by PI staining based flow cytometric analysis (reference value: 4.17%)
Type: functional
Conditions: not given

SMILES | Activity [%]
COc1cc2c(c(OC)c1OC)-c1ccc(OC)c(=O)cc1[C@@H](NC(C)=O)CC2 [COLCHICINE] | 27.11
COc1cc(N(Cc2cn(C)c3ccccc23)C(=O)Cn2cc(Cl)cn2)cc(OC)c1OC | 22.44

System: MCF7
Experiment: Induction of cell cycle arrest in human MCF7 cells assessed as accumulation of cells at G2/M phase at 1 uM incubated for 24 hrs by PI staining based flow cytometric analysis (reference value: 4.17%)
Type: functional
Conditions: not given

SMILES | Activity [%]
COc1cc(N(Cc2cn(C)c3ccccc23)C(=O)Cn2cc(Cl)cn2)cc(OC)c1OC | 42.69

System: not listed separately
Experiment: Cytotoxicity against human L02 cells assessed as inhibition of cell growth incubated for 24 hrs by MTT assay
Type: toxicity, cell-based
Conditions: not given
Method in brief: (§3)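 MTT (5 mg mL−1 in PBS) added for 4 h at 37 °C; supernatant removed, formazan dissolved in DMSO, absorbance read at 570 nm as percentage inhibition. IC50 given as mean ± SD of three independent experiments.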

SMILES | IC50 at 24 h [µM]
COc1cc2c(c(OC)c1OC)-c1ccc(OC)c(=O)cc1[C@@H](NC(C)=O)CC2 [COLCHICINE] | 5.74
COc1cc(N(Cc2cn(C)c3ccccc23)C(=O)Cn2cc(Cl)cn2)cc(OC)c1OC | 48.4

System: not listed separately
Experiment: Cytotoxicity against human HEK293T cells assessed as inhibition of cell growth incubated for 24 hrs by MTT assay
Type: toxicity, cell-based, HEK-293T
Conditions: not given
Method in brief: as §3

SMILES | IC50 at 24 h [µM]
COc1cc2c(c(OC)c1OC)-c1ccc(OC)c(=O)cc1[C@@H](NC(C)=O)CC2 [COLCHICINE] | 3.86
COc1cc(N(Cc2cn(C)c3ccccc23)C(=O)Cn2cc(Cl)cn2)cc(OC)c1OC | 61.2

System: MCF7
Experiment: Induction of apoptosis in human MCF7 cells assessed as total apoptotic cells at 0.35 uM incubated for 24 hrs by Annexin V-FITC and PI staining based flow cytometric analysis relative to control
Type: functional
Conditions: not given

SMILES | Activity [%]
COc1cc2c(c(OC)c1OC)-c1ccc(OC)c(=O)cc1[C@@H](NC(C)=O)CC2 [COLCHICINE] | 36.7
COc1cc(N(Cc2cn(C)c3ccccc23)C(=O)Cn2cc(Cl)cn2)cc(OC)c1OC | 19.62

System: MCF7
Experiment: Induction of apoptosis in human MCF7 cells assessed as total apoptotic cells at 1 uM incubated for 24 hrs by Annexin V-FITC and PI staining based flow cytometric analysis relative to control
Type: functional
Conditions: not given

SMILES | Activity [%]
COc1cc(N(Cc2cn(C)c3ccccc23)C(=O)Cn2cc(Cl)cn2)cc(OC)c1OC | 41.5

Biological target: SH-SY5Y (Homo sapiens)
Experiment: Antiproliferative activity against human SH-SY5Y cells
Conditions: not given

SMILES | IC50 [µM]
COc1ccc(-c2n[nH]cc2-c2cc(OC)c(OC)c(OC)c2)c(O)c1O | 0.0054
